Source: ChEMBL document CHEMBL5376022, “Design, synthesis and biological evaluation of novel pyrimidine derivatives as bone anabolic agents promoting osteogenesis via the BMP2/SMAD1 signaling pathway” (RSC Med Chem, 2024)
Activity calls are given as the source filed them. No cut-off for these calls is given here.

Legend:
Calvarial osteoblast [1] = assay: Induction of cell proliferation of BALB/c mouse calvarial osteoblast cells at 0.001 nM incubated for 48 hrs by MTT assay relative to control; assay type: functional, Calvaria
Outline: (§1)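 Primary calvarial osteoblasts from 1–2-day-old neonatal BALB/c pups, released by dispase/collagenase digestion and grown in α-MEM with 10% FBS. Seeded at 2 × 10³ cells per well, treated after 24 h for 48 h in α-MEM with 5% FBS, 10 mM β-glycerophosphate and 50 μg mL⁻¹ ascorbic acid. MTT added for 4 h at 37 °C, formazan dissolved in DMSO, absorbance read at 570 nm versus untreated cells.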

Calvarial osteoblast [2] = assay: Induction of osteogenesis in BALB/c mouse calvarial osteoblast cells using PNPP as substrate assessed as increase in ALP activity at 0.1 to 10 nM measured after 48 hrs by spectrophotometry; assay type: functional, cell-based; conditions: Calvaria, dose 0.1-10 nM
Outline: (§2)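 Neonatal BALB/c calvarial osteoblasts, 2 × 10³ cells per well, adhered 24 h, then exposed to compounds (1 pM to 1 μM range) in osteoblast differentiation medium for 48 h. Cells frozen overnight at −80 or −20 °C, thawed at 37 °C to expose ectoenzyme; p-nitrophenyl phosphate added and ALP activity read at 405 nm. Untreated cells as control.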

Calvarial osteoblast [3] = assay: Cytotoxicity in BALB/c mouse calvarial osteoblast cells at 0.001 to 1000 nM incubated for 48 hrs by MTT assay; assay type: toxicity, cell-based, Calvaria; conditions: 1 µM, dose 0.001-1000 nM
Outline: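 Primary calvarial osteoblasts from 1–2 day old BALB/c pups (collagenase/dispase digests, α-MEM with 10% FBS) seeded at 2 × 10³ per well. MTT added for 4 h at 37 °C, formazan dissolved in DMSO, absorbance read at 570 nm.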

[4] = Induction of osteogenesis in BALB/c mouse MSC cells assessed as increase in mineral nodule formation at 0.1 nM treated for 21 days with compound refreshment for every 48 hrs by Alizarin red S staining based analysis relative to control; assay type: functional; conditions: time 21 day
Outline: (§3)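 Bone marrow cells were flushed from the long bones of 6–8-week-old BALB/c mice and seeded at 2 × 10⁶ per well. Medium: 10% FBS, 100 nM dexamethasone, 50 μg mL⁻¹ ascorbic acid and 10 mM β-glycerophosphate. Compound and medium were renewed every 48 h for 21 days. Cells were fixed in 4% paraformaldehyde and stained with Alizarin red (pH 4.2). Stain was eluted with 10% cetylpyridinium chloride for 1 h and read at 595 nm versus control.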

Calvarial osteoblast [5] = assay: Induction of cell proliferation of BALB/c mouse calvarial osteoblast cells at 0.1 nM incubated for 48 hrs by MTT assay relative to control; assay type: functional, Calvaria; outline: as §1
[6] = Induction of osteogenesis in BALB/c mouse MSC cells assessed as increase in mineral nodule formation at 0.001 nM treated for 21 days with compound refreshment for every 48 hrs by Alizarin red S staining based analysis relative to control; assay type: functional; conditions: time 21 day; outline: as §3
Calvarial osteoblast [7] = assay: Induction of osteogenesis in BALB/c mouse calvarial osteoblast cells using PNPP as substrate assessed as increase in ALP activity at 0.001 to 10 nM measured after 48 hrs by spectrophotometry; assay type: functional, cell-based; conditions: Calvaria, dose 0.001-10 nM; outline: as §2

Row | Compound | Activity (Calvarial osteoblast [1]) [%] | Activity (Calvarial osteoblast [2]) | Activity (Calvarial osteoblast [3]) | Activity [4] [%] | Activity (Calvarial osteoblast [5]) [%] | Activity [6] [%] | Activity (Calvarial osteoblast [7])
1 | CCCCCC(=O)Nc1nc(-c2ccc(Cl)cc2)c(Cl)c(-c2cc(OC)c(OC)cc2OC)n1 | ~18 | Active | Non-Toxic | ~27 | – | – | –
2 | COc1cc(OC)c(-c2nc(N)nc(-c3ccc(Cl)cc3)c2Cl)cc1OC | – | Active | Non-Toxic | ~26 | ~29 | – | –
3 | CCCCCC(=O)Nc1nc(-c2ccc(Br)cc2)cc(-c2cc(OC)c(OC)cc2OC)n1 | ~22 | – | Non-Toxic | ~25 | ~25 | ~24 | Active
